{"source": "ChEMBL document CHEMBL1921744", "about": "“Lipophosphonoxins: new modular molecular structures with significant antibacterial properties” (J Med Chem, 2011)", "key": {"Pseudomonas aeruginosa": {"tested_on": "Pseudomonas aeruginosa", "assay": "Antibacterial activity against Pseudomonas aeruginosa after 24 to 48 hrs by microdilution method", "type": "functional", "method_in_brief": "(§1)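 Incubation 24/48 h at 37 °C. MIC read as the lowest concentration inhibiting growth. MBC determined by transferring 10 μL from wells onto blood agar, taken as the lowest concentration with no visible growth.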"}, "[1]": {"tested_on": "Staphylococcus haemolyticus", "assay": "Antibacterial activity against fluoroquinolone-resistant Staphylococcus haemolyticus 16568 after 24 to 48 hrs by microdilution method", "type": "functional", "method_in_brief": "(§2)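 Broth microdilution MIC on clinical isolates from Teaching Hospital Olomouc, stored at −80 °C. Compounds were serially diluted in brain heart infusion broth over 200–1.56 μg/mL (sometimes extended to 0.78 μg/mL), with an inoculum of 10⁵⁻⁶ CFU/ml per well. Plates were incubated at 37 °C and read at 24/48 h. MIC was taken as the lowest concentration inhibiting growth.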"}, "[2]": {"assay": "Cytotoxicity against human Erythroid progenitor cells assessed as maximum safe concentration after 48 hrs by CellTiter-blue assay", "type": "cell-based", "details": "read-out: Activity", "method_in_brief": "(§3)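 Normal human erythroid progenitor cells, expanded from umbilical cord blood, plated at 25000 cells/well immediately before compound addition (added as a 5× predilution in culture medium). Viability by CellTiter-Blue fluorescence 48 h after addition, normalized to untreated cells set as 100%.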"}, "Escherichia coli [3]": {"tested_on": "Escherichia coli", "assay": "Antibacterial activity against Escherichia coli after 24 to 48 hrs by microdilution method", "type": "functional", "method_in_brief": "as §1"}, "Staphylococcus aureus [4]": {"tested_on": "Staphylococcus aureus", "assay": "Antibacterial activity against Staphylococcus aureus CCM 4223 after 24 to 48 hrs by microdilution method", "type": "functional", "method_in_brief": "as §1"}, "Escherichia coli [5]": {"tested_on": "Escherichia coli", "assay": "Antibacterial activity against permeabilized Escherichia coli DH5[alpha] assessed as cell killing at 10 uM", "type": "functional", "method_in_brief": "(§4)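 Competent (permeabilized) E. coli DH5α cells were mixed with 5 ng pUC18 (ampR) and serially diluted compound or buffer only. Steps: 30 min on ice, heat shock at 42 °C for 90 s, 5 min on ice, then LB without antibiotic for 1 h at 37 °C with shaking. Plated on LB agarose with ampicillin 100 μg/mL overnight at 37 °C. Colonies counted against the no-compound control.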"}, "Bacillus subtilis [6]": {"tested_on": "Bacillus subtilis", "assay": "Antibacterial activity against Bacillus subtilis after 24 to 48 hrs by microdilution method", "type": "functional", "method_in_brief": "as §1"}, "Staphylococcus aureus [7]": {"tested_on": "Staphylococcus aureus", "assay": "Antibacterial activity against methicillin-resistant Staphylococcus aureus 4591 after 24 to 48 hrs by microdilution method", "type": "functional", "method_in_brief": "as §2"}, "Streptococcus agalactiae": {"tested_on": "Streptococcus agalactiae", "assay": "Antibacterial activity against Streptococcus agalactiae after 24 to 48 hrs by microdilution method", "type": "functional", "method_in_brief": "as §1"}, "Enterococcus faecium [8]": {"tested_on": "Enterococcus faecium", "assay": "Antibacterial activity against vancomycin-resistant Enterococcus faecium VanA419/ana after 24 to 48 hrs by microdilution method", "type": "functional", "method_in_brief": "as §2"}, "Enterococcus faecalis [9]": {"tested_on": "Enterococcus faecalis", "assay": "Antibacterial activity against Enterococcus faecalis CCM 4224 after 24 to 48 hrs by microdilution method", "type": "functional", "method_in_brief": "as §1"}, "[10]": {"assay": "Cytotoxicity against human Erythroid progenitor cells assessed as cell viability after 48 hrs by CellTiter-blue assay", "type": "cell-based", "method_in_brief": "as §3"}, "[11]": {"tested_on": "Staphylococcus epidermidis", "assay": "Antibacterial activity against methicillin-resistant Staphylococcus epidermidis 8700/B after 24 to 48 hrs by microdilution method", "type": "functional", "method_in_brief": "as §2"}, "[12]": {"assay": "Induction of apoptosis in human Erythroid progenitor cells assessed as caspase 3/7 activation after 4 hrs by Caspase-Glo 3/7 assay", "method_in_brief": "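Cord-blood-derived human erythroid progenitor cells plated at 25000 cells/well and exposed to compound prediluted in medium. Caspase 3/7 activation read by Caspase-Glo 3/7 luminescence 4 h after addition, normalized to untreated control cells set as 100%.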"}, "Staphylococcus aureus [13]": {"tested_on": "Staphylococcus aureus", "assay": "Antibacterial activity against methicillin-resistant Staphylococcus aureus SR3637", "type": "functional"}, "Staphylococcus aureus [14]": {"tested_on": "Staphylococcus aureus", "assay": "Antibacterial activity against Staphylococcus aureus infected in mouse", "type": "functional"}, "Enterococcus faecalis [15]": {"tested_on": "Enterococcus faecalis", "assay": "Antibacterial activity against vancomycin-resistant Enterococcus faecalis SR7914", "type": "functional"}, "Staphylococcus aureus [16]": {"tested_on": "Staphylococcus aureus", "assay": "Antibacterial activity against methicillin-sensitive Staphylococcus aureus ATCC 29213", "type": "functional", "method_in_brief": "as §1"}, "Enterococcus faecium [17]": {"tested_on": "Enterococcus faecium", "assay": "Antibacterial activity against vancomycin-resistant Enterococcus faecium SR7917", "type": "functional"}, "Enterococcus faecium [18]": {"tested_on": "Enterococcus faecium", "assay": "Antibacterial activity against Enterococcus faecium ATCC 19434", "type": "functional", "method_in_brief": "as §1"}, "Enterococcus faecalis [19]": {"tested_on": "Enterococcus faecalis", "assay": "Antibacterial activity against Enterococcus faecalis ATCC 29212", "type": "functional"}, "Escherichia coli [20]": {"tested_on": "Escherichia coli", "assay": "Antibacterial activity against permeabilized Escherichia coli DH5[alpha] assessed as cell killing at 25 uM", "type": "functional", "method_in_brief": "as §4"}, "Escherichia coli [21]": {"tested_on": "Escherichia coli", "assay": "Antibacterial activity against permeabilized Escherichia coli DH5[alpha] assessed as log reduction of colony forming unit at 10 uM", "type": "functional, organism-based", "method_in_brief": "as §4"}, "Escherichia coli [22]": {"tested_on": "Escherichia coli", "assay": "Antibacterial activity against permeabilized Escherichia coli DH5[alpha] assessed as log reduction of colony forming unit at 1 mM", "type": "functional, organism-based", "method_in_brief": "as §4"}, "Bacillus subtilis [23]": {"tested_on": "Bacillus subtilis", "details": "at 0.2 mM"}, "[24]": {"molecular_target": "T1, Phospho-N-acetylmuramoyl-pentapeptide-transferase (Mycobacterium tuberculosis, UniProt P9WMW7)", "T1 sequence (P9WMW7 whole entry)": "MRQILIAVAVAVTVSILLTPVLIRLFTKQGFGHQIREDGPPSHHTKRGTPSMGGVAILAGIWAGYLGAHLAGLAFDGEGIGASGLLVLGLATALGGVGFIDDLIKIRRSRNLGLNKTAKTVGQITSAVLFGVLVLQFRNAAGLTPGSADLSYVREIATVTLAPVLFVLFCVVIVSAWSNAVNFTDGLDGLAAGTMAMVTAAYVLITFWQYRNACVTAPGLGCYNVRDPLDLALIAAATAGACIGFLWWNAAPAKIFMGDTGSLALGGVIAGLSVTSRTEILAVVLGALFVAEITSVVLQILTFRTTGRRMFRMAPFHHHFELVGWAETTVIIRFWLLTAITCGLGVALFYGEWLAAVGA", "assay": "Inhibition of Mycobacterium tuberculosis MraY translocase"}, "[25]": {"tested_on": "Mycobacterium tuberculosis", "assay": "Antimycobacterial activity against drug-susceptible Mycobacterium tuberculosis", "type": "functional"}}, "note": "Active and inactive are the calls of the source. The rule behind the calls is not given here."}
{"compound": "CCCCCCCCCCCCCCCCOP(=O)(CCN1C[C@@H](O)[C@H](O)C1)OC[C@H]1O[C@@H](n2ccc(=O)[nH]c2=O)[C@H](O)[C@@H]1O", "note": "(mixture of isomers)", "values": [{"measurement": "MIC", "setting": "Pseudomonas aeruginosa", "result": "> 200", "unit": "µg/mL"}, {"measurement": "MIC", "setting": "[1]", "result": 12.5, "unit": "µg/mL"}, {"measurement": "MNTC at 48 h", "setting": "[2]", "result": 31.2, "unit": "µg/mL"}, {"measurement": "MIC", "setting": "Escherichia coli [3]", "result": "> 200", "unit": "µg/mL"}, {"measurement": "MIC", "setting": "Staphylococcus aureus [4]", "result": 6.25, "unit": "µg/mL"}, {"measurement": "Activity", "setting": "Escherichia coli [5]", "result": 90, "unit": "%"}, {"measurement": "MIC", "setting": "Bacillus subtilis [6]", "result": 3.13, "unit": "µg/mL"}, {"measurement": "MIC", "setting": "Staphylococcus aureus [7]", "result": 12.5, "unit": "µg/mL"}, {"measurement": "MIC", "setting": "Streptococcus agalactiae", "result": 1.56, "unit": "µg/mL"}, {"measurement": "MIC", "setting": "Enterococcus faecium [8]", "result": 3.13, "unit": "µg/mL"}, {"measurement": "MIC", "setting": "Enterococcus faecalis [9]", "result": 6.25, "unit": "µg/mL"}, {"measurement": "IC50", "setting": "[10]", "result": 56, "unit": "µg/mL"}, {"measurement": "MIC", "setting": "[11]", "result": 3.13, "unit": "µg/mL"}, {"measurement": "Activity", "setting": "[12]", "result": "Non-toxic"}]}
{"compound": "CC(C)C[C@H](NC(=O)[C@@H](NC(=O)N[C@H](C(=O)O)C(C)C)[C@@H]1CCNC(=N)N1)C(=O)NCCCN[C@H](C(=O)O)[C@H](O[C@@H]1O[C@H](CN)[C@@H](O)[C@H]1O)[C@H]1O[C@@H](n2ccc(=O)[nH]c2=O)[C@H](O)[C@@H]1O", "note": "[MURAMYCIN D2]", "values": [{"measurement": "MIC", "setting": "Staphylococcus aureus [13]", "result": "> 64", "unit": "µg/mL"}, {"measurement": "ED50", "setting": "Staphylococcus aureus [14]", "result": 1.1, "unit": "mg/kg"}, {"measurement": "MIC", "setting": "Enterococcus faecalis [15]", "result": "> 64", "unit": "µg/mL"}, {"measurement": "MIC", "setting": "Staphylococcus aureus [16]", "result": "> 64", "unit": "µg/mL"}, {"measurement": "MIC", "setting": "Enterococcus faecium [17]", "result": "> 64", "unit": "µg/mL"}, {"measurement": "MIC", "setting": "Enterococcus faecium [18]", "result": "> 64", "unit": "µg/mL"}, {"measurement": "MIC", "setting": "Enterococcus faecalis [19]", "result": "> 64", "unit": "µg/mL"}]}
{"compound": "CCCCCCCCCCCCCCCCCCCCOP(=O)(CCN1C[C@@H](O)[C@H](O)C1)OC[C@H]1O[C@@H](n2ccc(=O)[nH]c2=O)[C@H](O)[C@@H]1O", "note": "(some centres undefined)", "values": [{"measurement": "MIC", "setting": "Pseudomonas aeruginosa", "result": "> 200", "unit": "µg/mL"}, {"measurement": "MNTC at 48 h", "setting": "[2]", "result": 15.6, "unit": "µg/mL"}, {"measurement": "MIC", "setting": "Escherichia coli [3]", "result": "> 200", "unit": "µg/mL"}, {"measurement": "Activity", "setting": "Escherichia coli [20]", "result": 90, "unit": "%"}, {"measurement": "MIC", "setting": "Streptococcus agalactiae", "result": 6.25, "unit": "µg/mL"}, {"measurement": "MIC", "setting": "Enterococcus faecalis [9]", "result": 100, "unit": "µg/mL"}, {"measurement": "Activity", "setting": "Escherichia coli [21]", "result": "Active"}, {"measurement": "IC50", "setting": "[10]", "result": 31, "unit": "µg/mL"}, {"measurement": "Activity", "setting": "[12]", "result": "Non-toxic"}]}
{"compound": "O=c1ccn([C@@H]2O[C@H](COP(=O)(O)CCN3C[C@@H](O)[C@H](O)C3)[C@@H](O)[C@H]2O)c(=O)[nH]1", "values": [{"measurement": "Activity", "setting": "Escherichia coli [22]", "result": "inactive"}]}
{"compound": "Cetyltrimethylammonium bromide", "values": [{"measurement": "inhibition", "setting": "Bacillus subtilis [23]", "result": "Active"}]}
{"compound": "CC(C)CCCCCCCC(CC(=O)O[C@H]1CN(C)[C@@H]([C@H](O[C@@H]2O[C@H](CN)[C@@H](O)[C@H]2OS(=O)(=O)O)[C@H]2O[C@@H](n3ccc(=O)[nH]c3=O)[C@H](O)[C@@H]2O)C(=O)N(C)[C@@H]1C(=O)O)OC(=O)CC(C)CC(=O)O", "note": "(some centres undefined) [LIPOSIDOMYCIN B]", "values": [{"measurement": "IC50", "setting": "[24]", "result": 49.1, "unit": "nM"}]}
{"compound": "CO[C@@H]1[C@@H](OC)[C@H](C)O[C@@H](OC(=O)C[C@@H](C)CC(=O)O[C@@H](CCCCCCCCCCCC(C)C)CC(=O)O[C@H]2CN(C)[C@@H]([C@H](O[C@@H]3O[C@H](CN)[C@@H](O)[C@H]3O)[C@H]3O[C@@H](n4ccc(=O)[nH]c4=O)[C@H](O)[C@@H]3O)C(=O)N(C)[C@@H]2C(=O)O)[C@@H]1OC", "note": "[CAPRAZAMYCIN B]", "values": [{"measurement": "MIC", "setting": "[25]", "result": 3.13, "unit": "µg/mL"}]}
